System: MS2 coat protein
Test: apparent Kd, MS2 coat protein; higher = weaker binding; RNA-MaP array; FMN 200 µM where present
How it was run: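 Green signal was scaled to red-channel RNA signal and control-cluster median Fmax, and the apparent Kd was taken as the median of filtered per-cluster binding-curve fits. The binding series used SNAP-549-labelled MS2 coat protein from 0.7 or 1.5 nM, doubling to 3 µM, on designs transcribed by stalled E. coli RNA polymerase on Illumina sequencing-chip clusters. Each series ran without and then with constant ligand in 100 mM Tris-HCl pH 7.5, 80 mM KCl, 4 mM MgCl2, BSA, DTT, yeast tRNA and Tween-20.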

[1] = designed as: OFF switch for flavin mononucleotide, no ligand
[2] = ligand present: flavin mononucleotide, designed as: OFF switch for flavin mononucleotide
[3] = designed as: ON switch for flavin mononucleotide, no ligand
[4] = ligand present: flavin mononucleotide, designed as: ON switch for flavin mononucleotide

UCAUGAUGGAAGAAGGGAGUCGUGCAUAACAACUCAGGAUAUUUCACAUGAGGAUCACCCAUGUCGAAGUAACAAUGUUGAUUA
apparent Kd [1]: 15.9 nM | apparent Kd [2]: 28 nM

UGAUCGAGAGAUCUUAGAUUCUGGUAGGAUAUACAUAAUGUAAUAUAGACAUGAGGAUCACCCAUGUAGAAGGACUAGAGUCUA
apparent Kd [1]: 8.49 nM | apparent Kd [2]: 24.3 nM

AAUAACAGAGGAUAUACUAUUUUAUGUGUUUGUUAUUUUGAACAUGAGGAUCACCCAUGUAGAAGGCUGAGUAA
apparent Kd [1]: 28.8 nM | apparent Kd [2]: 28.9 nM

AUGUCGCUAGGAGGAUAUACAUGAUCUCGCACAUGUACCGCUCACGCCACAUGAGGAUCACCCAUGUAGAAGGCCUAGAGAGGU
apparent Kd [1]: 18.6 nM | apparent Kd [2]: 54.8 nM

AAGUAGACGGUGAGGAUAUAGGUCGAAUGACCGAUCUAGAAGGCACAUGAGGAUCACCCAUGUGGGUAACGUCG
apparent Kd [1]: 17.8 nM | apparent Kd [2]: 20.7 nM

UCAGGCUUCGAGAAGGACAUGAGGAUCACCCAUGUGCGUGUGAAGCAGCCGUGAGGCUGCAUCAUGUAGGAUAUCGGAGUCUGA
apparent Kd [1]: 75.6 nM | apparent Kd [2]: 459 nM

UUUGUGUCAGGAUAUGAGUAGUAGAACAAUAGUACUACUACUCAGAAGGGACAUGAGGAUCACCCAUGUUCCUC
apparent Kd [1]: 19.3 nM | apparent Kd [2]: 88.3 nM

GUGGACUACGUAGGAUAUGUAGGAUAUUCCUACAUGAGGAUCACCCAUGUUAGCAUGGAAGAAGGACAGAAGGACGUGGUCCAG
apparent Kd [3]: 1130 nM | apparent Kd [4]: 16 nM

CUCAGCUCGUCAGGAUAUACGUCACUGCUUCGGCAGUGUGGUAAGAUCACAUGAGGAUCACCCAUGUAGAAGGGACGAGCUGAA
apparent Kd [1]: 12.8 nM | apparent Kd [2]: 266 nM

UAUAUAUAGUAAGGAUAUGUAUUAUUUUUAUAAACAGAAGGUACUGACAUGAGGAUCACCCAUGUUUUAGUGUGGGCAUGUAGA
apparent Kd [1]: 49.1 nM | apparent Kd [2]: 70.4 nM

CACUCACAUGAGGAUCACCCAUGUCCUAGCAGGUCAGGAUAUAGCUCGGAUGCGUUGAGGCUAGAAGGGACAGGUU
apparent Kd [3]: 116 nM | apparent Kd [4]: 68.5 nM

CCCAAGUCAGGAUAUGGAACACAGAGACAUCUCUGUGCCCACCAGAAGGGACAUGAGGAUCACCCAUGUGAUGA
apparent Kd [1]: 64.4 nM | apparent Kd [2]: 296 nM

AAAAAGUCAGGAUAUACGAAAAAAAAAAAAAAAAAAAAAAAGUAGAAGGGACAUGAGGAUCACCCAUGUAAAAA
apparent Kd [1]: 78.2 nM | apparent Kd [2]: 58.8 nM

AUCAGCUCGUCAGGAUAUACGUCACUGCGUCAGCAGUGUGGUAAGAUCACAUGAGGAUCACCCAUGUAGAAGGGACGAGCUGGU
apparent Kd [1]: 14.4 nM | apparent Kd [2]: 239 nM

AUGGAUAUCACAGGAUAUGCUAAGGAUACCUUAGCAGAAGGGUGAUCCAUCCUAUGGCUGUACAUGAGGAUCACCCAUGUGUCA
apparent Kd [3]: 331 nM | apparent Kd [4]: 41.4 nM

CUCUUGUGAGGAUAUCAGGUGUGCUAGCGUACUGGUACAUCUGAGAAGGCACAUGAGGAUCACCCAUGUUUCAA
apparent Kd [1]: 118 nM | apparent Kd [2]: 21.9 nM

GCAUGCGUUCGAGGAUAUCGGUGAGAAACGGAACGAGAAGGCGAUAGAAUGUCUCAUCUUAUGAACAUGAGGAUCACCCAUGUA
apparent Kd [3]: 32.7 nM | apparent Kd [4]: 31.6 nM

ACAUGCAAGUAGAAGGACGGAUAUUUUGAUAACGUAGGAUAUACAGAAUCAUAUCCACAUGAUAACAUGAGGAUCACCCAUGUA
apparent Kd [1]: 11.8 nM | apparent Kd [2]: 12.4 nM

GGUACCAUCACAGGAUAUCGUAUCCUUUGGGUACGAGAAGGGUGAUAACAUGAGGAUCACCCAUGUGGUACCGGGCGUGAGCCC
apparent Kd [3]: 1340 nM | apparent Kd [4]: 323 nM

GUAUGACAAAGUCAUACCGCUCUGACAUGAGGAUCACCCAUGUAGGAUAUAUUAAUCAAAGAUUAAUAGAAGGACAUGUUUCUU
apparent Kd [1]: 35.3 nM | apparent Kd [2]: 79.3 nM

GGUGGACAUGAGGAUCACCCAUGUGAGGAUAUCGGCCGGCUAGUGGCGGCUGGCUUCUCGAGAAGGCGCAUAGU
apparent Kd [1]: 47.2 nM | apparent Kd [2]: 62.9 nM

AUGGUACAUGAGGAUCACCCAUGUCAGGAUAUCGGCUGUGACGUGAAAAGAGUGUUGGCGAGAAGGGACUGCAA
apparent Kd [1]: 39.7 nM | apparent Kd [2]: 45.6 nM

UGGUACUAGGGAGGAUAUGGGAAGAUACAUGAGGAUCACCCAUGUUGAAGAAUGCCGAGAGGCAACUAGAAGGCCCUAGUACCU
apparent Kd [3]: 137 nM | apparent Kd [4]: 9.13 nM

UAAAAGCUAGGAUAUACAUGAGGAUCACCCAUGUCAACCACACGGAUGCGCCGAGCAUGUAGAAGGAGCACCGG
apparent Kd [1]: 18.2 nM | apparent Kd [2]: 24.1 nM

AAUUAUAUACAGAAGGAGUUAUUUAGAGGAUUACUAGGAUAUGUUCACAUGAGGAUCACCCAUGUCAUAUUGGGAUUUAUUAUU
apparent Kd [1]: 18 nM | apparent Kd [2]: 24 nM

UGAUGAGGUUAGAAGGUACAGAGUAGUGGACCAAACAUGAGGAUCACCCAUGUCAUGGGAGGGAGUAAGGAUAUAAAGUUGUAG
apparent Kd [1]: 63.7 nM | apparent Kd [2]: 51.2 nM

GGUGCGUAUGUGAGGAUAUGCUGGUCCUUGGCUCAGCAGAAGGCACAUGAGGAUCACCCAUGUGGUGUCGUACC
apparent Kd [1]: 333 nM | apparent Kd [2]: 21.8 nM

ACAUUUAAUACAGGAUAUGUUAGUAUACAGUAGAUUGGUUAUUACAUAAUAACAGAAGGGUAGAACAUGAGGAUCACCCAUGUA
apparent Kd [3]: 217 nM | apparent Kd [4]: 106 nM

ACAUGAUAUGUAGGAUAUCACAUUAAUUGUUUUAUAAUUGUAAUUUGGAUUUGAGAAGGACAUUUACAUGAGGAUCACCCAUGU
apparent Kd [1]: 15.9 nM | apparent Kd [2]: 12.1 nM

AAGAGACAUCAGAAGGGAACCCAAACGCGCGGUUCAGGAUAUGAGAUCUUAUGUAGUUCGACAUGAGGAUCACCCAUGUCCGCG
apparent Kd [3]: 101 nM | apparent Kd [4]: 8.22 nM

AUCCGGAGGGAGAAGGGCUAGGAGGUCCAGCUUAUGUGUGUUGCAACAUGAGGAUCACCCAUGUAGCAGGAUAUCCCUUGUAUA
apparent Kd [1]: 51.2 nM | apparent Kd [2]: 214 nM

GCGAAUUAGUGAGGAUAUACAUAAUUUAAAACUGUAGAAGGCACAAUCCUCAAGACAUGAGGAUCACCCAUGUGGUAUUACGCU
apparent Kd [1]: 138 nM | apparent Kd [2]: 861 nM

GGAUCGAAAGUGAGGAUAUGCUGGUCCUUGGAUCAGCAGAAGGCACAUGAGGAUCACCCAUGUGAUUUCGAUCC
apparent Kd [1]: 16.6 nM | apparent Kd [2]: 25 nM

GGUUACAAGUAAGGAUAUGUAUAUGAAACAUAUACAGAAGGUACAUGAGGAUCACCCAUGUUCUUGCAAAGCGAAUAUGUAACC
apparent Kd [1]: 15.1 nM | apparent Kd [2]: 18.6 nM

UUAUACAUGAGGAUCUCCCAUGACAUGAGGAUCACCCAUGUGCAGGAUAUACGUGAUAUAAUAUAGUAGAAGGGCAGACUAUAU
apparent Kd [1]: 119 nM | apparent Kd [2]: 130 nM

GUCGUGUGAGGAUAUGGAUAGAAGAAGUGAAAGUAAGCGACCUAGAAGGCACAUGAGGAUCACCCAUGUAUGUG
apparent Kd [1]: 45.3 nM | apparent Kd [2]: 75.6 nM

Source: the EternaBench riboswitch data
